A word on the pIC50: it is the IC50 on a negative log10 scale, so that one unit is a factor of ten.

pIC50: −log10 of the molar value. Active and inactive are the calls of the source. The calls are words filed in the database; no cut-off is given here.

In one series the test system is Human alphaherpesvirus 1. The experiment in a line: Potency index, ratio of acyclovir IC50 to compound IC50 for antiviral activity against HSV-1 infected in neuronal progenitor cells. The format is functional, Neuronal cell line.
Settings: not given
For the molecule `O=C(N/N=C/c1ccc[nH]1)C1CC1(c1ccc(OC(F)(F)F)cc1)c1ccc(OC(F)(F)F)cc1` (stereo unspecified), the “Ratio IC50” value worked out at 2.

Another series deals with Human alphaherpesvirus 1. Description: Antiviral activity against Herpes simplex virus 1 infected in neuronal progenitor cells assessed as decrease in fluorescent cells. The class given is functional, organism-based. Conditions: Human alphaherpesvirus 1, Neuronal cell line.
In the case of `O=C(N/N=C/c1ccc[nH]1)C1CC1(c1ccc(OC(F)(F)F)cc1)c1ccc(OC(F)(F)F)cc1` (stereo unspecified), the negative logarithm of the IC50 (pIC50) was 4.85.
As to `Nc1nc2c(ncn2COCCO)c(=O)[nH]1` [ACYCLOVIR], the pIC50 was 4.56.

In the next series the test system is Neuronal cell line. The experiment in a line: Cytotoxicity against human neuronal progenitor cells assessed as cell viability at 25 uM. The class given is cell-based.
Settings: not given
Consider `O=C(N/N=C/c1ccc[nH]1)C1CC1(c1ccc(OC(F)(F)F)cc1)c1ccc(OC(F)(F)F)cc1` (stereo unspecified), for which the Activity result was “Non-Toxic”.

The test system of another series is Human alphaherpesvirus 1. Description: Antiviral activity against recombinant EGFP/RFP expressing Herpes simplex virus 1 KOS infected in iPSC-neurons assessed as decrease in proportion of fluorescent cells compound added 2 hr post infection incubated for 48 hrs by flow cytometry analysis. The class given is functional, organism-based. Conditions: Induced pluripotent stem cell-derived neuron. The gist of the method: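 iPSC-derived neurons infected with recombinant HSV-1 derived from strain KOS, expressing EGFP from the early ICP0 promoter and monomeric RFP from the glycoprotein C promoter. Infection was scored as the proportion of fluorescent cells. Controls were uninfected cells, virus alone, and virus with acyclovir as positive control. The protocol follows the group's earlier procedure.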
A general note: Flow cytometry measures light scatter and fluorescence of single cells or particles in a stream.
Regarding `O=C(N/N=C/c1ccc(F)cc1F)C1CC1(c1ccccc1)c1ccccc1` (stereo unspecified), the outcome was inactive.
Still for that read-out and setting: for `O=C(N/N=C/c1ccccn1)C1CC1(c1ccccc1)c1ccccc1` (stereo unspecified) the value was “Active”; for `O=C(N/N=C/c1ccccc1Cl)C1CC1(c1ccccc1)c1ccccc1` (stereo unspecified), “Active”; for `O=C(N/N=C/c1ccc[nH]1)C1CC1(c1ccc(OC(F)(F)F)cc1)c1ccc(OC(F)(F)F)cc1` (stereo unspecified), “Active”.
The same measure, in the same setting: for `O=C(N/N=C1/CCCc2ccccc21)C1CC1(c1ccccc1)c1ccccc1` (stereo unspecified) the value was “inactive”; for `O=C(N/N=C/c1ccc(Br)cc1)C1CC1(c1ccccc1)c1ccccc1` (stereo unspecified), “inactive”; for `O=C(N/N=C/c1ccco1)C1CC1(c1ccccc1)c1ccccc1` (stereo unspecified), “Active”.
The same measure, in the same setting: with `CN(C)c1ccc(/C=N/NC(=O)C2CC2(c2ccccc2)c2ccccc2)cc1` (stereo unspecified) the entry was “inactive”.
Turning to `O=C(N/N=C/c1ccc(Br)o1)C1CC1(c1ccccc1)c1ccccc1` (stereo unspecified), the outcome was inactive.
Same read-out and setting: with `O=C(N/N=C/C1CCCCC1)C1CC1(c1ccccc1)c1ccccc1` (stereo unspecified) the entry was “Active”.
Still for that read-out and setting: with `O=C(N/N=C/c1cccs1)C1CC1(c1ccccc1)c1ccccc1` (stereo unspecified) the entry was “Active”; with `O=C(N/N=C/c1c[nH]c2ccccc12)C1CC1(c1ccccc1)c1ccccc1` (stereo unspecified), “Active”; with `O=C(N/N=C/c1ccc[nH]1)C1CC1(c1ccccc1)c1ccccc1` (stereo unspecified), “Active”.
Same read-out and setting: with `O=C(N/N=C/c1c[nH]cn1)C1CC1(c1ccccc1)c1ccccc1` (stereo unspecified) the entry was “inactive”; with `O=C(N/N=C/c1ccc2c(c1)OCO2)C1CC1(c1ccccc1)c1ccccc1` (stereo unspecified), “Active”; with `COc1cc(/C=N/NC(=O)C2CC2(c2ccccc2)c2ccccc2)ccc1O` (stereo unspecified), “inactive”.
Turning to `O=C(N/N=C/c1ncc[nH]1)C1CC1(c1ccccc1)c1ccccc1` (stereo unspecified), the result was inactive.
On the same count and under the same terms, for `O=C(N/N=C/c1ccc([N+](=O)[O-])cc1)C1CC1(c1ccccc1)c1ccccc1` (stereo unspecified) the value was “inactive”; for `O=C(N/N=C/c1ccccn1)C1CC1(c1ccc(OC(F)(F)F)cc1)c1ccc(OC(F)(F)F)cc1` (stereo unspecified), “Active”.
Still for that read-out and setting: with `O=C(N/N=C/c1cccnc1)C1CC1(c1ccccc1)c1ccccc1` (stereo unspecified) the entry was “inactive”; with `Nc1nc2c(ncn2COCCO)c(=O)[nH]1` [ACYCLOVIR], “Active”; with `COc1cc(/C=N/NC(=O)C2CC2(c2ccccc2)c2ccccc2)cc(OC)c1OC` (stereo unspecified), “Active”.

Values taken from ChEMBL document CHEMBL4699512, “Synthesis of non-nucleoside anti-viral cyclopropylcarboxacyl hydrazones and initial anti-HSV-1 structure-activity relationship studies” (Bioorg Med Chem Lett, 2020).
